According to PMC11956937 (bioRxiv, 2025):

How the values were obtained:
human TOP3B = human TOP3B (Homo sapiens, UniProt O95985); assay: Inhibition of human TOP3B relaxation of supercoiled DNA; assay type: biochemical; conditions: for Inhibition of the DNA relaxation activity of human TOP3B: tested at up to 200 μM concentration
How it was run: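 TOP3B (Sf9-expressed, GST/gel-filtration purified) and E. coli-expressed His-TDRD3 each at 18 nM, then DMSO or test compound, then 500 ng supercoiled pBAD/Thio plasmid; 20 mM HEPES-KOH pH 7.5, 5 mM MgCl2, 1 mM DTT, 0.1 mg/ml BSA; 37 ℃, 1 h. SDS/proteinase K stop; 1% agarose with 5 μg/mL chloroquine, SYBR Gold. Relaxed DNA gives % inhibition vs DMSO; 200 μM screen, IC50 from serial dilutions, 3–4 repeats.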

human TOP1 = biological target: T1, human TOP1 (Homo sapiens, UniProt P11387); assay: Inhibition of human TOP1 relaxation activity; assay type: biochemical; conditions: comparison of IC50 values for TOP3B and TOP1 relaxation
T1 sequence (P11387 1-765): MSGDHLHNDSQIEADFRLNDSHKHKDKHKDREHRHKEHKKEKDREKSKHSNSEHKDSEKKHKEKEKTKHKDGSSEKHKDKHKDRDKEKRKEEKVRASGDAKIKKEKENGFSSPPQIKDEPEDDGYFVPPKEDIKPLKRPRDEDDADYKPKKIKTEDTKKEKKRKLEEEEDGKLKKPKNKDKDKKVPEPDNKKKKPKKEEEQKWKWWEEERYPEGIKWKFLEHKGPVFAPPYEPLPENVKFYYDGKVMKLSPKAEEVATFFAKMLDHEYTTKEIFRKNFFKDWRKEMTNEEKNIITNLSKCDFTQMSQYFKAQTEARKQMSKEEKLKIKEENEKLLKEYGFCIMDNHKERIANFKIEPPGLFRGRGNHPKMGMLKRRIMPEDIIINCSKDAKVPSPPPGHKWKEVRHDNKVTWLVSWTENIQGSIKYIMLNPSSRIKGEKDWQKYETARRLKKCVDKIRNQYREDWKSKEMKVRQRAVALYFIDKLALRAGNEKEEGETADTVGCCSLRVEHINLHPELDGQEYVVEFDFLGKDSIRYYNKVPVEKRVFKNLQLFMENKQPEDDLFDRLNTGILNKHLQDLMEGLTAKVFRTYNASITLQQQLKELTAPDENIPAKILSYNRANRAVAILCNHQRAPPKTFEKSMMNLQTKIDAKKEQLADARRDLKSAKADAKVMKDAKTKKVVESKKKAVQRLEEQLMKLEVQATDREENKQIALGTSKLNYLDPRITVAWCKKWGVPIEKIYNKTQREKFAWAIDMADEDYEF
How it was run: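 Recombinant human TOP1 expressed in S. cerevisiae EKY3, 1 unit, with 200 ng supercoiled pBAD/Thio plasmid in 10 mM Tris-HCl pH 8.0, 150 mM NaCl, 1 mM EDTA, 0.1 mM spermidine, 0.1 mg/mL BSA, 5% glycerol; 37 °C, 30 min; SDS stop. Run on 1% agarose in TAE, 20 h at 25 V; ethidium bromide stain. Remaining supercoiled DNA quantified as % inhibition vs DMSO; TOP1 IC50 compared with TOP3B IC50.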

human TOP3B, sequence (O95985 whole entry): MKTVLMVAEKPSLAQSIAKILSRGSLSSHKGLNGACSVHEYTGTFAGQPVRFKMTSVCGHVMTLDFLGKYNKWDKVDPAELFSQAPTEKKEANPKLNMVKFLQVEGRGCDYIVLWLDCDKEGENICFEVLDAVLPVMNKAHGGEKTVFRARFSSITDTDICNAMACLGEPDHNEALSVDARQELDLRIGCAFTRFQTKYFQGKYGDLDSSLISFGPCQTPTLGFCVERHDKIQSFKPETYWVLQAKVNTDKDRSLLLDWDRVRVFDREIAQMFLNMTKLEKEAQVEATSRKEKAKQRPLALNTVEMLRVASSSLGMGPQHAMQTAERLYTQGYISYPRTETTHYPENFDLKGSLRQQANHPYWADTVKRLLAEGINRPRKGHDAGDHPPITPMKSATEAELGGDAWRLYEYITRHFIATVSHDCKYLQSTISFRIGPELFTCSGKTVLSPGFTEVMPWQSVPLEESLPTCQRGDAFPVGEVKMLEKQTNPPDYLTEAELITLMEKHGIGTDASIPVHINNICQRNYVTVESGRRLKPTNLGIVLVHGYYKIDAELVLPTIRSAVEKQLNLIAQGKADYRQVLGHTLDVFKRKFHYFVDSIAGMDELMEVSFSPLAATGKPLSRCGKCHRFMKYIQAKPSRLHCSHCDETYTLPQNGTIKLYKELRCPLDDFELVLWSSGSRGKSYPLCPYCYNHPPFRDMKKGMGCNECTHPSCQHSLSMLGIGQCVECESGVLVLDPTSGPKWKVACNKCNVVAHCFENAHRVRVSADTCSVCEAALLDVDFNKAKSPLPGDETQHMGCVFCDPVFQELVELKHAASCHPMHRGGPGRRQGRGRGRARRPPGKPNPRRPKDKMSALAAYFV
human TOP3B, sequence (Q9H7E2 whole entry partner): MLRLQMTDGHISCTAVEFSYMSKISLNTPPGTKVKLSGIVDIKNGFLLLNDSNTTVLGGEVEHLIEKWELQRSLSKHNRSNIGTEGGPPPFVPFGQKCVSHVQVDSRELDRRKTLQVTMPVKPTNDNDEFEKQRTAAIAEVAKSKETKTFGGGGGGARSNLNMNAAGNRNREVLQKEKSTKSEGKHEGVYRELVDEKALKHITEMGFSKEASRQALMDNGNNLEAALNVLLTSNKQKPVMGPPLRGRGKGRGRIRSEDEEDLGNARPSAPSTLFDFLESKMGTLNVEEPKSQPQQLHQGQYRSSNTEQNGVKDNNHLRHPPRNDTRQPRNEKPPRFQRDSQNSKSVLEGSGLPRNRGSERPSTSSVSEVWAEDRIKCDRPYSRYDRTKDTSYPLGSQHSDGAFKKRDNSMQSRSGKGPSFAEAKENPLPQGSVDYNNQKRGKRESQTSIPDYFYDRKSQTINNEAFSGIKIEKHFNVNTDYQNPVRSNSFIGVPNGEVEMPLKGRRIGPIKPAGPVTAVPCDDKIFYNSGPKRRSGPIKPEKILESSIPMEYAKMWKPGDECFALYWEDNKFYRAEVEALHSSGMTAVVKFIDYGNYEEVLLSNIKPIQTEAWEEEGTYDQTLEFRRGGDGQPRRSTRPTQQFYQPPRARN

| SMILES | Inhibition of the DNA relaxation activity of human TOP3B (human TOP3B) | IC50 (human TOP3B) [µM] | Selectivity for inhibition of human TOP3B versus TOP1 (human TOP1) |
| --- | --- | --- | --- |
| Cc1cn(-c2cc(NC(=O)c3ccc(C)c(Nc4nccc(-c5cnccn5)n4)c3)cc(C(F)(F)F)c2)cn1 [radotinib] | Inhibition was observed only for bemcentinib |  |  |
| Cc1cn(-c2cc(NC(=O)c3ccc(C)c(Nc4nccc(-c5cccnc5)n4)c3)cc(C(F)(F)F)c2)cn1 [nilotinib] | Inhibition was observed only for bemcentinib |  |  |
| CNC(=O)c1cc(Oc2ccc(NC(=O)Nc3cc(C(C)(C)C)nn3-c3ccc4ncccc4c3)c(F)c2)ccn1 [rebastinib] | Inhibition was observed only for bemcentinib |  |  |
| CN1CCN(C2CCN(C(=O)Nc3cc(Oc4ccc(NC(=O)C5(C(=O)Nc6ccc(F)cc6)CC5)c(F)c4)ccn3)CC2)CC1 [golvatinib] | Inhibition was observed only for bemcentinib |  |  |
| Nc1nc(Nc2ccc3c(c2)CC[C@@H](N2CCCC2)CC3)nn1-c1cc2c(nn1)-c1ccccc1CCC2 [bemcentinib] | Inhibition was observed | 34.3 | inhibits TOP3B with greater potency than TOP1 |
| Cc1cc(Nc2ncnc3ccc(NC4=NC(C)(C)CO4)cc23)ccc1Oc1ccn2ncnc2c1 [tucatinib] | Inhibition was observed only for bemcentinib |  |  |
